Screening data deposited in PubChem BioAssay by Broad Institute.
The full list was thinned out, with hits kept by preference.
T cruzi growth-1 = inhibitors of T. cruzi proliferation | T. cruzi beta-gal in NIH3T3, GalScreen luminescence, 90 h | inhibition, % at 8.34 µM | 77,000 compounds, 5.9% hits;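 active means mean inhibition above about 93%, with at least 55% of replicates each passing it, limit read from the data, passing the limit was not always enough; inconclusive means only one of those two conditions holds; inactive means neither condition holds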
GASC1 inh = blocks human GASC-1 (KDM4C) demethylase activity | GST-KDM4C 2-372, H3K9me3 peptide, LANCE TR-FRET | inhibition, % at 12.5 µM | 96,000 compounds, 0.15% hits;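 active means mean replicate inhibition above about 25%, with at least 55% of replicates also reaching it, limit read from the data, passing the limit was not always enough; inconclusive means only one of those two conditions met; inactive means neither condition met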
Target sequence (Q9H3R0 2-372 limits assumed): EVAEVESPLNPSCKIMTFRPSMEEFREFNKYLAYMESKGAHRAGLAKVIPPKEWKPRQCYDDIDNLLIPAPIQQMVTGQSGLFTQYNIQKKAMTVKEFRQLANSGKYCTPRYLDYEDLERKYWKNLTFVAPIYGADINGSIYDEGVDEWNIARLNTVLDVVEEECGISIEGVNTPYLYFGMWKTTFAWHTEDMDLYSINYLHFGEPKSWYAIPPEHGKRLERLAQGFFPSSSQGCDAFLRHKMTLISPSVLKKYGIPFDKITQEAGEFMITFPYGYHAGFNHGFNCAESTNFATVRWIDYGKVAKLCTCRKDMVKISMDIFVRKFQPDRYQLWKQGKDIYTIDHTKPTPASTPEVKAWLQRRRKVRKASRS
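Test system: N-terminal GST-fused human GASC-1 (KDM4C) fragment, residues 2-372; quantity: GASC-1 enzyme at 10 nM final in reaction; dosing: single dose; schedule: 30 min demethylation and 1 h detection at room temperature; signal: LANCE TR-FRET, excitation 340 nm, emissions 618 and 671 nm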
IDH1 mut inh = blocks human IDH1 R132H reductase activity | O75874 | diaphorase/resazurin fluorescence, 60 min | inhibition, % at 10 µM | 70,000 compounds, 0.18% hits | AID 624101; in the data active means inhibition above about 34%; inconclusive means no clear call, values can overlap the other calls; inactive means below about 11%;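 further: 0% = DMSO and 100% = no enzyme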
T cruzi growth-2 = Trypanosoma cruzi proliferation inhibition | shares compounds with T cruzi growth-1 | T. cruzi beta-gal in NIH3T3, GalScreen luminescence, 90 h | inhibition, % at 8.35 µM | 5,600 compounds, 72% hits | AID 651739;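 active means mean replicate inhibition above about 95% and at least 55% of replicates individually reaching it, limit read from the data; inconclusive means only one of the two criteria is met; inactive means neither criterion is met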
T cruzi growth-3 = Trypanosoma cruzi proliferation inhibition; shares compounds with T cruzi growth-1; T. cruzi beta-gal in NIH3T3, GalScreen luminescence, 90 h; inhibition, % at 2.09 µM; 5,600 compounds, 21% hits; AID 651740;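 active means mean inhibition above about 95%, with at least 55% of replicates also reaching it, limit read from the data; inconclusive means meets just one of the two conditions; inactive means meets neither condition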;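 further: plate controls were neutral control median for no effect and positive control median for full effect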
3T3 cytotox = NIH/3T3 (mouse) viability loss. AID 651742. NIH/3T3 viability, CellTiter-Glo ATP luminescence, 90 h. cytotoxicity (signal decrease), % at 8.35 µM. shares compounds with T cruzi growth-1. 5,600 compounds, 14% hits;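 active means mean signal decrease across replicates above about 35% based on untreated-well scatter, with enough replicates individually passing, limit read from the data; inconclusive means no rule stated though some were filed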;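 further: 0% = median of neutral control wells and 100% = median of positive control wells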
3T3 cytotox 2 = cytotoxicity in mouse NIH/3T3 fibroblasts; 5,600 compounds, 56% hits; shares compounds with T cruzi growth-1; inhibition, % at 24.9 µM; NIH/3T3 viability, CellTiter-Glo ATP luminescence, 90 h;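 active means mean loss of cell viability signal at or above a set limit, and enough replicates individually reaching it; inconclusive means meets only the mean limit or only the replicate share; inactive means meets neither condition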;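 further: 0% = median of neutral control wells and 100% = median of positive control wells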
* = called active by the depositor; ? = inconclusive; . = not tested or not shown.

SMILES	T cruzi growth-1	GASC1 inh	IDH1 mut inh	T cruzi growth-2	T cruzi growth-3	3T3 cytotox	3T3 cytotox 2
Cc1nnc(SCC(=O)Nc2ccc(Br)c(C)c2C)s1	.	.	-0.2	.	.	.	.
O=C(C[C@H]1CC[C@H]2[C@@H](COC[C@H](O)CN2Cc2cc(F)ccc2F)O1)N[C@H]1CCN(Cc2ccccc2)C1	123.8*	-0.3	.	105.7*	72.3	-20.1	-1.0
C[C@H]1CCCCO[C@@H](CN(C)Cc2ccccc2)[C@@H](C)CN([C@@H](C)CO)C(=O)c2cc(NS(=O)(=O)c3ccccc3)ccc2O1	16.3	2.2	-3.9	.	.	.	.
N#C[C@H]1[C@@H](c2ccc(/C=C/c3ccccc3)cc2)[C@@H](CO)N1C(=O)C1CCOCC1	43.3	-2.0	.	.	.	.	.
CN(C)C(=O)c1ccc(-c2ccc([C@@H]3[C@@H](CO)N4CCCCN(C(=O)C5CCC5)C[C@@H]34)cc2)cc1	-0.8	.	.	.	.	.	.
O=C(C[C@@H]1CC[C@@H]2[C@H](COC[C@@H](O)CN2S(=O)(=O)c2ccccc2)O1)NCc1ccc(-c2ccccc2)cc1	105.3*	-8.2	.	105.1*	42.7	-1.2	13.3
CC(=O)NCCc1c(C(=O)O)[nH]c2ccc(C(C)=O)cc12	.	.	-0.1	.	.	.	.
CCn1c(SCC(=O)Nc2ccc([N+](=O)[O-])cc2C)nnc1-c1ccc(Br)cc1	.	.	0.4	.	.	.	.
CC(C)c1ccccc1NC(=O)CN(C)S(=O)(=O)c1ccc(Br)cc1	.	.	-0.5	.	.	.	.
O=C(COc1ccc(CO)cc1)Nc1ccccc1	.	.	-0.1	.	.	.	.
C[C@H](CO)N1C[C@H](C)[C@H](CN(C)C(=O)Nc2ccc3c(c2)OCO3)OCCCC[C@H](C)Oc2ccc(NC(=O)Nc3ccc(F)cc3)cc2C1=O	104.3*	1.0	.	107.9*	89.2	7.3	6.5
O=C(Nc1ccccc1)c1cc(S(=O)(=O)Nc2ccccn2)ccc1Br	.	.	-0.1	.	.	.	.
C[C@@H]1CN([C@@H](C)CO)C(=O)c2cc(NC(=O)C3CCCCC3)ccc2O[C@H]1CN(C)Cc1ccc(Cl)c(Cl)c1	97.0	2.7	.	.	.	.	.
CCC1(C)Cc2ccccc2-c2nc3[nH]nc(SCC(=O)Nc4ccc(OC)c(Cl)c4)n3c(=O)c21 (stereo not given)	.	.	-0.3	.	.	.	.
COc1ccc(S(=O)(=O)Nc2ccc3c(c2)CC(=O)N([C@H](C)CO)C[C@H](C)[C@@H](CN(C)Cc2ccccc2)O3)cc1	99.5*	0.0	-5.6	103.6*	45.2	-9.5	-16.9
Cc1ccc(S(=O)(=O)Nc2ccc3c(c2)C(=O)N([C@@H](C)CO)C[C@H](C)[C@@H](CN(C)S(=O)(=O)c2ccccc2)OCCCC[C@H](C)O3)cc1	102.3*	-0.1	.	109.4*	77.7	6.5	-6.5
N#Cc1cccc(-c2ccc([C@@H]3[C@H]4CN(C(=O)Nc5ccccc5)CCCCN4[C@H]3CO)cc2)c1	101.5*	0.2	.	105.2*	27.7	17.4	42.1*
C[C@]12CCC3c4ccc(O)cc4CC[C@H]3C1CC[C@H]2O (stereo not given in full)	.	.	-0.1	.	.	.	.
C[C@H](CO)N1C[C@H](C)[C@@H](CN(C)C(=O)C2CCC2)Oc2ncc(C#Cc3ccccc3F)cc2C1=O	103.5	-1.8	-0.1	.	.	.	.
CCOc1c(O)ccc(C(c2c[nH]c3ccccc23)c2c[nH]c3ccccc23)c1[N+](=O)[O-]	.	.	-0.8	.	.	.	.
O=C(CSc1nnnn1-c1ccccc1)Nc1cc(Cl)ccc1O	.	.	-0.2	.	.	.	.
O=C(CSc1ncnc2sc3c(c12)CCCCC3)NCC1CCCO1 (stereo not given)	.	.	0.1	.	.	.	.
COc1cc(C2c3cc(O[C@@H]4O[C@H](CO)[C@@H](O)[C@H](O)[C@H]4O)c(OC)cc3CC(CO)C2CO)ccc1O (stereo not given in full)	.	.	-0.2	.	.	.	.
COc1ccc(NC(=O)Nc2ccc3c(c2)C(=O)N([C@@H](C)CO)C[C@H](C)[C@H](CN(C)C(=O)Nc2ccc(C(F)(F)F)cc2)OCCCC[C@H](C)O3)cc1	?	1.9	0.7	104.2*	111.5*	-18.6	1.8
C[C@@H]1CCCCO[C@@H](CN(C)S(=O)(=O)c2ccc(Cl)cc2)[C@@H](C)CN([C@H](C)CO)C(=O)c2cc(N(C)C)ccc2O1	73.1	0.2	.	.	.	.	.
SMILES	T cruzi growth-1	GASC1 inh	IDH1 mut inh	T cruzi growth-2	T cruzi growth-3	3T3 cytotox	3T3 cytotox 2
CCN(CC(=O)O)S(=O)(=O)c1ccc(Cl)cc1	.	.	-1.0	.	.	.	.
CC1Oc2c3c(c4c(-c5ccccc5)cc(=O)oc4c2C(=O)C1C)OC(C)(C)C=C3 (stereo not given)	.	.	6.2	.	.	.	.
CCS(=O)(=O)Nc1ccc2c(c1)C(=O)N(C)C[C@@H](OC)[C@H](C)CN(Cc1ccccn1)[C@@H](C)CO2	98.8*	1.9	0.4	-24.9	-32.4	-5.9	4.1
O=C(CSc1nc2ccccc2c(=O)[nH]1)Nc1ccc2ccccc2c1	.	.	0.1	.	.	.	.
N#Cc1ccccc1NC(=O)COc1ccccc1[N+](=O)[O-]	.	.	-0.3	.	.	.	.
Cc1ccc(-c2ccc3c(c2)O[C@H](CN(C)C(=O)NC(C)C)[C@@H](C)CN([C@H](C)CO)S3(=O)=O)cc1	46.7	-3.5	-8.9	.	.	.	.
Cn1cnc(S(=O)(=O)N2CCCCN3[C@H](C2)[C@H](c2ccc(-c4cccc(F)c4)cc2)[C@@H]3CO)c1	73.5	-1.1	.	.	.	.	.
O=C(Nc1ccc(F)cc1)N1C[C@H]2[C@@H](c3ccccc31)[C@@H](CO)N2Cc1ccccc1Cl	?	-0.1	.	100.7*	7.6	-10.5	-5.3
Cc1ccc(S(=O)(=O)Nc2ccc3c(c2)C(=O)N([C@@H](C)CO)C[C@@H](C)[C@@H](CN(C)Cc2ccccc2)OCCCC[C@@H](C)O3)cc1	?	-1.5	.	93.8	80.5	25.1	104.5*
O=C(CSc1n[nH]c(-c2ccc(Cl)cc2Cl)n1)Nc1ccc(F)cc1	.	.	0.4	.	.	.	.
O=C(COc1ccc(C(=O)Nc2ccc(F)cc2)cc1)Nc1cc(Cl)cc(Cl)c1	.	.	0.1	.	.	.	.
O=C1c2ccccc2C(=O)N1Cc1cc(NS(=O)(=O)c2ccccc2)ccc1Cl	.	.	0.1	.	.	.	.
CCCNC(=O)N1[C@H](C#N)[C@H](c2ccc(C#Cc3ccc(F)cc3)cc2)[C@H]1CO	93.0	0.2	.	.	.	.	.
C[C@@H]1CN([C@H](C)CO)C(=O)c2cc(NC(=O)Nc3cccc4ccccc34)ccc2O[C@@H]1CN(C)Cc1ccc(Oc2ccccc2)cc1	116.6*	1.7	0.1	101.3*	47.9	40.8*	?
C[C@@H]1CN([C@H](C)CO)S(=O)(=O)c2ccc(C#CCC3CCCC3)cc2O[C@@H]1CN(C)C(=O)CC1CC1	112.5*	-0.7	0.3	96.3*	94.9	12.5	105.2*
